Laboratory results from ChEMBL document CHEMBL5674889, “Enhanced JunD/RSK3 signalling due to loss of BRD4/FOXD3/miR-548d-3p axis determines BET inhibition resistance” (2020).
Active and inactive are the calls of the source.

Legend:
BT-549 [1] = assay: Antiproliferative activity in human BT-549 cells assessed as reduced cell growth co-treated with GDC-0994 at 1 uM by CCK-8 assay; assay type: functional, cell-based
Outline: (§1)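 MDA-MB-231 (DMEM + 10% FBS) or BT549 (RPMI-1640 + 10% FBS) seeded at 3000 cells/well and left to adhere overnight. Treated 48 h with the kinase inhibitors alone, combined, or together with JQ1. Growth measured by CCK-8 and normalized to the DMSO-treated control after background subtraction. Triplicates, mean ± SD, one-way ANOVA against JQ1 alone.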

MDA-MB-231 [2] = assay: Antiproliferative activity in human MDA-MB-231 cells assessed as reduced cell growth co-treated with GDC-0994 at 1 uM by CCK-8 assay; assay type: functional, cell-based; outline: as §1
MDA-MB-231 [3] = assay: Effect on human MDA-MB-231 cells assessed as decrease in RSK3 protein expression in the presence of GDC-0994 at 1 uM by Western blot analysis; assay type: functional, cell-based
MDA-MB-231 [4] = assay: Antiproliferative activity in human MDA-MB-231 cells assessed as reduction in cell growth at 1 uM by CCK-8 assay; assay type: functional, cell-based
BT-549 [5] = assay: Antiproliferative activity in human BT-549 cells assessed as reduction in cell growth at 1 uM by CCK-8 assay; assay type: functional, cell-based
BT-549 [6] = assay: Antiproliferative activity in human BT-549 cells assessed as cell viability at 1 uM by CCK-8 assay; assay type: functional, cell-based
MDA-MB-231 [7] = assay: Effect on human MDA-MB-231 cells assessed as JunD protein expression by Western blot analysis; assay type: functional, cell-based
BT-549 [8] = assay: Effect on human BT-549 cells assessed as JunD protein expression by Western blot analysis; assay type: functional, cell-based
BT-549 [9] = assay: Effect on human BT-549 cells assessed as RPS6KA2 protein expression by Western blot analysis; assay type: functional, cell-based
MDA-MB-231 [10] = assay: Effect on human MDA-MB-231 cells assessed as RPS6KA2 protein expression by Western blot analysis; assay type: functional, cell-based
BT-474 = assay: Antiproliferative activity in human BT-474 cells assessed as cell growth at 1 uM by CCK-8 assay; assay type: functional, cell-based
Outline: (§2)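 Cells grown in 10% FBS medium (DMEM for BT-474 and MDA-MB-231) and seeded at 3000 cells/well, adhering overnight. Exposed to 1 μM for 48 h, with DMSO as control. Growth read by CCK-8 as background-subtracted signal normalized to the DMSO control. Mean ± SD of triplicates.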

MDA-MB-231 [11] = assay: Antiproliferative activity in human MDA-MB-231 cells assessed as cell growth at 1 uM by CCK-8 assay; assay type: functional, cell-based; outline: as §2
MDA-MB-231 [12] = assay: Effect on human MDA-MB-231 cells assessed as suppression of tumor sphere formation at 1 uM by Tumor sphere assay; assay type: functional, cell-based
BT-549 [13] = assay: Effect on human BT-549 cells assessed as suppression of tumor sphere formation at 1 uM by Tumor sphere assay; assay type: functional, cell-based
MDA-MB-231 [14] = assay: Antiproliferative activity in human BRD4-knockdown MDA-MB-231 cells assessed as cell growth at 1 uM by CCK-8 assay; assay type: functional, cell-based
Outline: (§3)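 Vector control or BRD4-knockdown cells, 3000/well, adhered overnight, then DMSO or osimertinib for 48 h; growth by CCK-8, normalized to DMSO-treated control. Triplicates, mean ± SD; one-way ANOVA, vehicle vs osimertinib in knockdown clones.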

BT-549 [15] = assay: Antiproliferative activity in human BRD4-knockdown BT-549 cells assessed as cell growth at 1 uM by CCK-8 assay; assay type: functional, cell-based; outline: as §3
MDA-MB-231 [16] = assay: Antiproliferative activity in human MDA-MB-231 cells assessed as reduction in size of tumor sphere at 1 uM by Tumor sphere assay; assay type: functional, cell-based
BT-549 [17] = assay: Antiproliferative activity in human BT-549 cells assessed as reduction in size of tumor sphere at 1 uM by Tumor sphere assay; assay type: functional, cell-based
BT-549 [18] = assay: Inhibition of cell migration in human BT-549 cells at 1 uM by transwell invasion assay; assay type: functional, cell-based
MDA-MB-231 [19] = assay: Inhibition of cell migration in human MDA-MB-231 cells at 1 uM by transwell invasion assay; assay type: functional, cell-based
Outline: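 Invasion assay: 1 × 10^5 cells seeded in Matrigel-coated upper Boyden chamber; lower chamber held serum-free medium with 100 nM LPA. After 24 or 48 h, invaded cells stained with crystal violet and counted.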

MDA-MB-231 [20] = assay: Induction of apoptosis in human MDA-MB-231 cells in the presence of osimertinib at 1 uM by flow cytometry analysis; assay type: functional, cell-based
Outline: (§4)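 Cells given JQ1 and/or osimertinib, then stained with Annexin V-FITC plus propidium iodide (10 min, room temperature, dark; 1 × 10^6 cells/ml in binding buffer after two PBS washes) and analysed by flow cytometry; one-way ANOVA.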

BT-549 [21] = assay: Induction of apoptosis in human BT-549 cells in the presence of osimertinib at 1 uM by flow cytometry analysis; assay type: functional, cell-based; outline: as §4
MDA-MB-231 [22] = assay: Induction of apoptosis in human MDA-MB-231 cells assessed as caspase-3 cleavage in the presence of osimertinib at 1 uM by Western blotting analysis; assay type: functional, cell-based
MDA-MB-231 [23] = assay: Antitumor activity against human MDA-MB-231 cells xenografted in BALB/c nude mouse model assessed as reduction of tumor size in the presence of osimertinib at 35 mg/kg/day, sc administered every 2 days for 30 days; assay type: functional, organism-based; conditions: time 30.0 day
Outline: (§5)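 MDA-MB-231 xenografts used 1 × 10^6 cells injected subcutaneously into female BALB/c nude mice (4–6 weeks). Animals were split into four groups (n = 7) at ~100 mm3: vehicle, osimertinib 10 mg/kg, 35 mg/kg agent, or the combination, each given every 2 days. Volume was measured by calliper as length × width²/2; tumours were weighed at end.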

MDA-MB-231 [24] = assay: Antitumor activity against human MDA-MB-231 cells xenografted in BALB/c nude mouse model assessed as reduction of tumor weight in the presence of osimertinib at 35 mg/kg/day, sc administered every 2 days for 30 days; assay type: functional, organism-based; conditions: time 30.0 day; outline: as §5
MDA-MB-231 [25] = assay: Antiproliferative activity in human MDA-MB-231 cells assessed as inhibited cell growth at 1 uM by CCK-8 assay; assay type: functional, cell-based
MDA-MB-231 [26] = assay: Antiproliferative activity in human MDA-MB-231 cells assessed as reduced cell growth co-treated with XMD8-92 at 1 uM by CCK-8 assay; assay type: functional, cell-based; outline: as §1
BT-549 [27] = assay: Antiproliferative activity in human BT-549 cells assessed as reduced cell growth co-treated with XMD8-92 at 1 uM by CCK-8 assay; assay type: functional, cell-based; outline: as §1
MDA-MB-231 [28] = assay: Effect on human MDA-MB-231 cells assessed as RSK3 protein expression in the presence of XMD8-92 at 1 uM by Western blot analysis; assay type: functional, cell-based
MDA-MB-231 [29] = assay: Effect on human MDA-MB-231 cells assessed as EGFR protein expression at 1 uM by Western blot analysis; assay type: functional, cell-based

CCOc1cc(N2CCC(O)CC2)ccc1Nc1ncc2c(n1)N(C)c1ccccc1C(=O)N2C
active: Activity (BT-549 [1]) | Activity (MDA-MB-231 [2]) | Activity (MDA-MB-231 [3])

C[S+]([O-])c1ccc(-c2nc(-c3ccc(F)cc3)c(-c3ccncc3)[nH]2)cc1 (stereo not drawn)
active: Activity (MDA-MB-231 [4]) | Activity (BT-549 [5])

CCNC(=O)C[C@@H]1N=C(c2ccc(Cl)cc2)c2cc(OC)ccc2-n2c(C)nnc21
active: Activity (BT-549 [6]) | Activity (MDA-MB-231 [7]) | Activity (BT-549 [8]) | Activity (BT-549 [9]) | Activity (MDA-MB-231 [10])

COc1cc2c(cc1-c1c(C)noc1C)ncc1[nH]c(=O)n([C@H](C)c3ccccn3)c12
active: Activity (BT-549 [6]) | Activity (MDA-MB-231 [7]) | Activity (BT-549 [8]) | Activity (BT-549 [9]) | Activity (MDA-MB-231 [10])

CN1CCN(c2ccc(-c3ccncc3-c3cc(F)c(O)c(F)c3)cc2)CC1
active: Activity (BT-474) | Activity (MDA-MB-231 [11])

C=CC(=O)Nc1cc(Nc2nccc(-c3cn(C)c4ccccc34)n2)c(OC)cc1N(C)CCN(C)C
active: Activity (MDA-MB-231 [12]) | Activity (BT-549 [13]) | Activity (MDA-MB-231 [14]) | Activity (BT-549 [15]) | Activity (BT-549 [6]) | Activity (MDA-MB-231 [16]) | Activity (BT-549 [17]) | inhibition (BT-549 [18]) | inhibition (MDA-MB-231 [19]) | Activity (MDA-MB-231 [20]) | Activity (BT-549 [21]) | Activity (MDA-MB-231 [22]) | Activity (MDA-MB-231 [23]) | Activity (MDA-MB-231 [24]) | Activity (MDA-MB-231 [25])

Cn1nccc1Nc1nccc(-c2ccn([C@H](CO)c3ccc(Cl)c(F)c3)c(=O)c2)n1
active: Activity (MDA-MB-231 [26]) | Activity (BT-549 [27]) | Activity (MDA-MB-231 [28]) | Activity (MDA-MB-231 [29])

Oc1c(F)cc(-c2cnccc2-c2ccc(N3CCOCC3)cc2)cc1F
active: Activity (BT-474) | Activity (MDA-MB-231 [11])
